Reference: ChEMBL document CHEMBL3751835, “Discovery of the imidazole-derived GPR40 agonist AM-3189” (Bioorg Med Chem Lett, 2016)
Active and inactive are the calls of the source. No cut-off for these calls is given here.

Legend:
[1] = target: T1, Free fatty acid receptor 1 (Homo sapiens, UniProt O14842); assay: Partial agonist activity at human GPR40 expressed in CHO cells measured over 20 secs interval by luminometric analysis in presence of 0.01% human serum albumin; assay type: cell-based
How it was run: (§1)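 Aequorin chemiluminescence read-out of calcium flux in a CHO line stably transfected with human GPR40, giving EC50. Run in buffer containing 0.01% human serum albumin, or in 100% human serum to test activity with plasma proteins present.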

[2] = target: T1, Free fatty acid receptor 1; assay: Partial agonist activity at human GPR40 expressed in CHO cells measured over 20 secs interval by luminometric analysis in presence of 100% human serum; assay type: cell-based; how it was run: as §1
[3] = target: T1, Free fatty acid receptor 1; assay: Potency index , ratio of EC50 for AMG837 to EC50 for test compound for partial agonist activity at human GPR40 expressed in CHO cells measured over 20 secs interval by luminometric analysis in presence of 0.01% human serum albumin; assay type: cell-based
[4] = target: T1, Free fatty acid receptor 1; assay: Partial agonist activity at human GPR40 expressed in CHO cells measured over 20 secs interval by luminometric analysis; assay type: cell-based
[5] = test system: Pancreatic islet; assay: Induction of insulin release in human pancreatic islets; assay type: functional
[6] = test system: Mus musculus; assay: Reduction of blood glucose AUC in human islet transplanted nude chimeric mouse at 100 ug/kg administered 1 hr prior to glucose challenge by OGTT; assay type: functional, organism-based
How it was run: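 Nude mice had their endogenous pancreatic β-cells ablated with streptozotocin and were rescued to euglycemia by human islets transplanted under the kidney capsule. Compound was dosed before a glucose challenge, and the glucose AUC was determined.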

T1 sequence (O14842 whole entry): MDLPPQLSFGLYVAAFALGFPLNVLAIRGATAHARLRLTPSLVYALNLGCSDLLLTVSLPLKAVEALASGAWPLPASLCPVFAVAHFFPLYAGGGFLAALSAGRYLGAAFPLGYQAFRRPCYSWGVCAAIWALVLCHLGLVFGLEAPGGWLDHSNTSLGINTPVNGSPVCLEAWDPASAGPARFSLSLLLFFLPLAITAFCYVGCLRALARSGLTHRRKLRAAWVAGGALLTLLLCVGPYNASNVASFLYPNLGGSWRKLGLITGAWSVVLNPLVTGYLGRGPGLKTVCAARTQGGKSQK

Row | SMILES | EC50 [1] [nM] | EC50 [2] [nM] | other results
1 | Cc1c(Cl)cccc1-c1cccc(COc2ccc([C@H](CC(=O)O)c3nccn3C)cc2)c1 | 61 | 22000 | –
2 | COc1ccccc1-c1cccc(COc2ccc([C@H](CC(=O)O)c3nccn3C)cc2)c1 | 410 | – | –
3 | Cn1ccnc1[C@@H](CC(=O)O)c1ccc(OCc2cccc(-c3ccc(Cl)cc3Cl)c2)cc1 | 69 | 30000 | –
4 | Cn1ccnc1[C@@H](CC(=O)O)c1ccc(OCc2cccc(-c3ccccc3Cl)c2)cc1 | 43 | 56000 | Ratio EC50 [3]: 2
5 | Cc1ccc(F)cc1-c1cccc(COc2ccc([C@H](CC(=O)O)c3nccn3C)cc2)c1 | 36 | 42000 | –
6 | Cc1ccccc1-c1cccc(COc2ccc([C@H](CC(=O)O)c3nccn3C)cc2)c1 | 43 | 89000 | Ratio EC50 [3]: 2
7 | Cn1ccnc1[C@@H](CC(=O)O)c1ccc(OCc2cccc(-c3ccccc3S(C)(=O)=O)c2)cc1 | 23000 | – | –
8 | O=C(O)CC(c1ccc(OCc2cccc(-c3ccc(C(F)(F)F)cc3)c2)cc1)c1ccccn1 (racemic) | – | – | EC50 [4]: 330 nM
9 | CCc1ccccc1-c1cccc(COc2ccc([C@H](CC(=O)O)c3nccn3C)cc2)c1 | 48 | 65000 | –
10 | Cn1ccnc1C(CC(=O)O)c1ccc(OCc2cccc(-c3ccc(C(F)(F)F)cc3)c2)cc1 (racemic) | – | – | EC50 [4]: 130 nM
11 | CC#C[C@@H](CC(=O)O)c1ccc(OCc2cccc(-c3ccc(C(F)(F)F)cc3)c2)cc1 | – | – | Activity [5]: Active
12 | CC[C@H](C)[C@H](NC(=O)[C@H](Cc1ccccc1)NC(=O)[C@H](CCC(=O)O)NC(=O)[C@H](CCCCN)NC(=O)[C@H](C)NC(=O)[C@H](C)NC(=O)[C@H](CCC(=O)O)NC(=O)CNC(=O)[C@H](CCC(=O)O)NC(=O)[C@H](CC(C)C)NC(=O)[C@H](Cc1ccc(O)cc1)NC(=O)[C@H](CO)NC(=O)[C@H](CO)NC(=O)[C@@H](NC(=O)[C@H](CC(=O)O)NC(=O)[C@H](CO)NC(=O)[C@@H](NC(=O)[C@H](Cc1ccccc1)NC(=O)[C@@H](NC(=O)CNC(=O)[C@H](CCC(=O)O)NC(=O)[C@H](C)NC(=O)[C@@H](N)Cc1cnc[nH]1)[C@@H](C)O)[C@@H](C)O)C(C)C)C(=O)N[C@@H](C)C(=O)N[C@@H](Cc1c[nH]c2ccccc12)C(=O)N[C@@H](CC(C)C)C(=O)N[C@H](C(=O)N[C@@H](CCCCN)C(=O)NCC(=O)N[C@@H](CCCNC(=N)N)C(=O)NCC(=O)O)C(C)C | – | – | Activity [6]: Active
13 | Cn1ccnc1[C@@H](CC(=O)O)c1ccc(OCc2cccc(-c3ccccc3C#N)c2)cc1 | 690 | – | –
14 | COc1ccc(-c2cccc(COc3ccc([C@H](CC(=O)O)c4nccn4C)cc3)c2)cc1 | 440 | – | –
15 | Cc1cc(F)ccc1-c1cccc(COc2ccc([C@H](CC(=O)O)c3nccn3C)cc2)c1 | 59 | 21000 | –
16 | O=C(O)CC(c1ccncc1)c1ccc(OCc2cccc(-c3ccc(C(F)(F)F)cc3)c2)cc1 (racemic) | – | – | EC50 [4]: 190 nM
17 | O=C(O)CC(c1ccc(OCc2cccc(-c3ccc(C(F)(F)F)cc3)c2)cc1)c1cccs1 (racemic) | – | – | EC50 [4]: 190 nM
18 | O=C(O)CC(c1ccc(OCc2cccc(-c3ccc(C(F)(F)F)cc3)c2)cc1)c1nccs1 (racemic) | – | – | EC50 [4]: 120 nM
19 | Cc1cc(Cl)ccc1-c1cc(COc2ccc([C@H](CC(=O)O)c3nccn3C)cc2)ccc1C | 97 | 9800 | –
20 | O=C(O)CC(c1ccccc1)c1ccc(OCc2cccc(-c3ccc(C(F)(F)F)cc3)c2)cc1 (racemic) | – | – | EC50 [4]: 330 nM
21 | Cc1cccc(C)c1-c1cccc(COc2ccc([C@H](CC(=O)O)c3nccn3C)cc2)c1 | 58 | 29000 | –
22 | O=C(O)CC(c1ccc(OCc2cccc(-c3ccc(C(F)(F)F)cc3)c2)cc1)c1cccnc1 (racemic) | – | – | EC50 [4]: 400 nM
23 | COc1cccc(-c2cccc(COc3ccc([C@H](CC(=O)O)c4nccn4C)cc3)c2)c1 | 750 | – | –
24 | Cc1cc(Cl)ccc1-c1cccc(COc2ccc([C@H](CC(=O)O)c3nccn3C)cc2)c1C | 240 | 23000 | –
25 | Cn1ccnc1[C@@H](CC(=O)O)c1ccc(OCc2cccc(-c3ccccc3OC(F)(F)F)c2)cc1 | 112 | 61000 | –
